# Source: publication PMC3358524 (Journal of Immunology (Baltimore, Md. : 1950), 2012)
# Peptide text beside a SMILES is read from it.
# Columns and labels:
# [1] = target: HLA-B*0702 (Homo sapiens, UniProt P01889); assay: Competitive peptide-binding assay, purified HLA-B*0702
# Summary of the method: (§1)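 HLA class I purified from EBV-transformed homozygous or single-allele-transfected 721.221/C1R lysates on W6/32 beads (some HLA-A pre-depleted of B/C on B1.23.2). 0.1–1 nM radiolabeled high-affinity probe, 1 µM to 1 nM MHC, protease inhibitors, 1 µM β2m; 2 days, room temp. Complexes captured on W6/32 plates, cpm counted. Competitor at six concentrations over 100,000-fold range, ≥3 experiments; IC50 = 50% probe inhibition.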
# [2] = target: HLA-B*3501 (Homo sapiens, UniProt P01889, A329T/A93T/A95T/C349S/D201E/D98Y/E176V/E187L/E204Q/E69T/I218V/K202T/L119I/Q94N/R155S/R180L/S121R/S35A/S48A/T118I/V127L/V306I/V36M/Y140S/Y91F); assay: Competitive peptide-binding assay, purified HLA-B*3501
# Summary of the method: as §1
# [3] = target: HLA-B*3503 (Homo sapiens, UniProt P01889, A329T/A93T/A95T/C349S/D201E/D98Y/E176V/E187L/E204Q/E69T/I218V/K202T/L119I/Q94N/R155S/R180L/S121R/S35A/S48A/T118I/V127L/V306I/V36M/Y140F/Y91F); assay: Competitive peptide-binding assay, purified HLA-B*3503
# Summary of the method: as §1
# [4] = target: HLA-B*4201 (Homo sapiens, UniProt P01889, D138N/E176V/E187T/K202T/R180D); assay: Competitive peptide-binding assay, purified HLA-B*4201
# Summary of the method: as §1
# [5] = target: HLA-B*5101 (Homo sapiens, UniProt P01889, A329T/A93T/A95T/C349S/D138N/D201E/D98Y/E187L/E204Q/E69T/G107R/I218V/K202T/L105A/L119W/N104I/Q94N/R106L/R155S/R180L/S101N/S121T/S35A/S48A/V306I/V36M/Y195H/Y91F); assay: Competitive peptide-binding assay, purified HLA-B*5101
# Summary of the method: as §1
# [6] = target: HLA-B*5301 (Homo sapiens, UniProt P01889, A329T/A93T/A95T/C349S/D201E/D98Y/E176V/E187L/E204Q/E69T/G107R/I218V/K202T/L105A/L119I/N104I/Q94N/R106L/R155S/R180L/S101N/S121R/S35A/S48A/T118I/V127L/V306I/V36M/Y140S/Y91F); assay: Competitive peptide-binding assay, purified HLA-B*5301
# Summary of the method: as §1
# [7] = target: HLA-B*5401 (Homo sapiens, UniProt P01889, A329T/C349S/D138N/D201E/E176V/E187T/E204Q/E69G/I76V/K202T/L119W/R155S/R180L/S121T/S35A/S48A/V127L/V306I/V36M/Y140L); assay: Competitive peptide-binding assay, purified HLA-B*5401
# Summary of the method: as §1
# [8] = tested on: T cells of recent-onset HLA-A*0201-positive patients; settings: recent-onset HLA-A*0201-positive type 1 diabetes patients; cited from earlier work
# [9] = target: HLA-A*1101 (Homo sapiens, UniProt P04439, A114D/D185E/E176A/F33Y/L180Q/S129P/T187R); assay: Competitive peptide-binding assay, purified HLA-A*1101
# [10] = target: HLA-A*0301 (Homo sapiens, UniProt P04439); assay: Competitive peptide-binding assay, purified HLA-A*0301
# Summary of the method: as §1
# [11] = target: HLA-A*3001 (Homo sapiens, UniProt P04439, D140H/D185E/E176W/F33S/G80R/H175R/K168Q/R138E/R41S); assay: Competitive peptide-binding assay, purified HLA-A*3001
# Summary of the method: as §1
# [12] = target: HLA-A*3101 (Homo sapiens, UniProt P04439, A270S/D185E/E176V/E277Q/F33T/G231S/G80R/H175R/I121M/I218V/I322F/K168Q/L300P/L318F/M331R/P217A/Q94H/R138Q/T323A/T345S/T97I/V358M); assay: Competitive peptide-binding assay, purified HLA-A*3101
# [13] = target: HLA-A*3301 (Homo sapiens, UniProt P04439, A270S/D185E/E176V/E277Q/E87N/F33T/G231S/H175R/I121M/I218V/I322F/K168Q/K210R/L300P/L318F/M331R/P217A/Q86R/Q94H/R138Q/T323A/T345S/T97I/V358M/Y195H); assay: Competitive peptide-binding assay, purified HLA-A*3301
# Summary of the method: as §1
# [14] = target: HLA-A*6601 (Homo sapiens, UniProt P04439, A114D/A173T/A270S/D185E/E277Q/E87N/F33Y/G231S/I121R/I218V/K168Q/L180W/L300P/L318F/P208A/P217A/Q86R/R138Q/S129P/T187R/T323A/T345S/V358M); assay: Competitive peptide-binding assay, purified HLA-A*6601
# Summary of the method: as §1
# [15] = target: HLA-A*6801 (Homo sapiens, UniProt P04439, A269V/D185E/E176V/E277Q/E87N/F33Y/G231S/I121M/I166T/I218V/L180W/L300P/L318F/N151K/P208A/P217A/Q86R/R169H/T345S); assay: Competitive peptide-binding assay, purified HLA-A*6801
# Summary of the method: as §1
compound,measurement,setting,value
CC(C)C[C@H](NC(=O)[C@H](C)NC(=O)[C@H](CC(C)C)NC(=O)[C@@H]1CCCN1C(=O)[C@H](CCC(N)=O)NC(=O)[C@H](CC(C)C)NC(=O)[C@H](CO)NC(=O)CNC(=O)[C@H](C)NC(=O)CNC(=O)[C@@H]1CCCN1C(=O)CN)C(=O)O [Human Ins C15-26] (H-GPGAGSLQPLAL-OH),IC50,[1],0.462 µM
same,IC50,[2],> 50 µM
same,IC50,[3],> 50 µM
same,IC50,[4],6.07 µM
same,IC50,[5],> 50 µM
same,IC50,[6],15.5 µM
same,IC50,[7],> 50 µM
"IGRP 265–273: HLA-A2-binding IGRP epitope recognised in patients (VLFGLGFAI; UniProt Q9NQR9 265-273, looked up, fragment)",Patients showing T cell responses to the peptide (fraction in words),[8],one quarter
CC(C)C[C@H](NC(=O)[C@H](C)NC(=O)[C@@H](N)CC(C)C)C(=O)N[C@@H](CCC(=O)O)C(=O)NCC(=O)N[C@@H](CO)C(=O)N[C@@H](CC(C)C)C(=O)N[C@@H](CCC(N)=O)C(=O)N[C@@H](CCCCN)C(=O)N[C@@H](CCCNC(=N)N)C(=O)O [Human Ins C24-33] (H-LALEGSLQKR-OH),IC50,[9],34.5 µM
same,IC50,[10],17.5 µM
same,IC50,[11],> 50 µM
same,IC50,[12],38.4 µM
same,IC50,[13],3.27 µM
same,IC50,[14],0.515 µM
same,IC50,[15],0.066 µM
CC[C@H](C)[C@H](NC(=O)[C@H](C)N)C(=O)N[C@@H](CC(N)=O)C(=O)N[C@@H](CO)C(=O)N[C@@H](CCC(=O)O)C(=O)N[C@@H](CCSC)C(=O)N[C@@H](Cc1ccccc1)C(=O)N[C@@H](CC(C)C)C(=O)N[C@@H](CCCNC(=N)N)C(=O)O [Mouse IGRP 272–280] (H-AINSEMFLR-OH),IC50,[9],0.209 µM
same,IC50,[10],0.428 µM
same,IC50,[11],49.8 µM
same,IC50,[12],0.067 µM
same,IC50,[13],1.08 µM
same,IC50,[14],4.55 µM
same,IC50,[15],0.109 µM
CC[C@H](C)[C@H](NC(=O)[C@H](C)N)C(=O)N[C@@H](CC(N)=O)C(=O)N[C@@H](CO)C(=O)N[C@@H](CCC(=O)O)C(=O)N[C@@H](CCSC)C(=O)N[C@@H](Cc1ccccc1)C(=O)N[C@@H](CC(C)C)C(=O)N[C@@H](CC(C)C)C(=O)O [Human IGRP 272–280] (H-AINSEMFLL-OH),IC50,[9],2.82 µM
same,IC50,[10],1.26 µM
same,IC50,[11],6.78 µM
same,IC50,[12],1.07 µM
same,IC50,[13],12.8 µM
same,IC50,[14],36.7 µM
same,IC50,[15],14.2 µM
CC(C)C[C@H](NC(=O)[C@H](C)NC(=O)[C@H](CC(C)C)NC(=O)[C@@H](N)[C@@H](C)O)C(=O)N[C@@H](CCC(=O)O)C(=O)N[C@H](C(=O)N[C@@H](C)C(=O)N[C@@H](CCCNC(=N)N)C(=O)N[C@@H](CCC(N)=O)C(=O)N[C@@H](CCCCN)C(=O)O)C(C)C [Mouse Ins1 C21-30] (H-TLALEVARQK-OH),IC50,[9],3.33 µM
same,IC50,[10],0.605 µM
same,IC50,[11],23.3 µM
same,IC50,[12],13 µM
same,IC50,[13],25.5 µM
same,IC50,[14],> 50 µM
same,IC50,[15],13.4 µM
CC(C)C[C@H](NC(=O)[C@H](C)NC(=O)[C@H](CC(C)C)NC(=O)[C@@H](N)[C@@H](C)O)C(=O)N[C@@H](CCC(=O)O)C(=O)N[C@H](C(=O)N[C@@H](C)C(=O)N[C@@H](CCC(N)=O)C(=O)N[C@@H](CCC(N)=O)C(=O)N[C@@H](CCCCN)C(=O)O)C(C)C [Mouse Ins2 C23-32] (H-TLALEVAQQK-OH),IC50,[9],0.833 µM
same,IC50,[10],0.856 µM
same,IC50,[11],> 50 µM
same,IC50,[12],> 50 µM
same,IC50,[13],> 50 µM
same,IC50,[14],> 50 µM
same,IC50,[15],7.49 µM
CC(C)C[C@H](NC(=O)[C@H](C)NC(=O)[C@H](CC(C)C)NC(=O)[C@@H]1CCCN1)C(=O)N[C@@H](CCC(=O)O)C(=O)NCC(=O)N[C@@H](CO)C(=O)N[C@@H](CC(C)C)C(=O)N[C@@H](CCC(N)=O)C(=O)N[C@@H](CCCCN)C(=O)O [Human Ins C23-32] (H-PLALEGSLQK-OH),IC50,[9],37.1 µM
same,IC50,[10],20.9 µM
same,IC50,[11],> 50 µM
same,IC50,[12],39.4 µM
same,IC50,[13],> 50 µM
same,IC50,[14],48.5 µM
same,IC50,[15],41.5 µM
CC(C)C[C@H](NC(=O)[C@H](C)NC(=O)[C@@H](N)CC(C)C)C(=O)N[C@@H](CCC(=O)O)C(=O)N[C@H](C(=O)N[C@@H](C)C(=O)N[C@@H](CCCNC(=N)N)C(=O)N[C@@H](CCC(N)=O)C(=O)N[C@@H](CCCCN)C(=O)N[C@@H](CCCNC(=N)N)C(=O)O)C(C)C [Mouse Ins1 C22-31] (H-LALEVARQKR-OH),IC50,[9],> 50 µM
same,IC50,[10],43.6 µM
same,IC50,[11],43 µM
same,IC50,[12],10.8 µM
same,IC50,[13],9.14 µM
same,IC50,[14],13 µM
same,IC50,[15],12.6 µM
CC(C)C[C@H](NC(=O)[C@H](C)NC(=O)[C@H](CC(C)C)NC(=O)[C@@H](NC(=O)[C@H](CCC(N)=O)NC(=O)[C@H](CC(C)C)NC(=O)[C@H](CC(=O)O)NC(=O)CNC(=O)[C@@H]1CCCN1C(=O)[C@@H](N)CO)[C@@H](C)O)C(=O)O [Mouse Ins1 C15-24] (H-SPGDLQTLAL-OH),IC50,[1],0.0044 µM
same,IC50,[2],> 50 µM
same,IC50,[3],16.1 µM
same,IC50,[4],0.035 µM
same,IC50,[5],> 50 µM
same,IC50,[6],11 µM
same,IC50,[7],> 50 µM
